These results are taken from ChEMBL document CHEMBL1123418, “N-imidazolylchroman-4-ones, N-imidazolyl-1-tetralones, and their alcohols as hypolipemic agents raising high-density lipoproteins” (1986).

Values joined by “and” are separate entries in the source; they are usually repeats but may differ in a detail not shown here. Identical values can stand only once.

Test [1] relates to Rattus norvegicus. Nature of the test: Percent increase in liver weight in rats when administered perorally. Type of test: functional.
Test [2] deals with Rattus norvegicus. As to the kind of experiment: Percent change in total cholesterol concentration in serum from hypercholesterolemic rats at dose 50 mg/kg (po). Type of test: functional.
Test [3] concerns Rattus norvegicus. As to the kind of experiment: Percent change in high density lipoproteins cholesterol concentration in serum from hypercholesterolemic rats at dose 50 mg/kg (po). Type of test: functional. A digest of the protocol:
(§1)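 Rats were fed 1.5% cholesterol/0.5% cholic acid diet for 7 days, with compounds given by gavage over the last 4 days as a 0.5% Methocel suspension (0.5 mL/100 g). Rats were fasted overnight, killed on day 8 and bled under light CO₂ anesthesia. HDL was isolated by heparin-MnCl₂ precipitation (8000 rpm, 15 min, 4 °C). Total and HDL cholesterol were measured enzymatically-colorimetrically; % change vs control.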

Test [4] relates to Rattus norvegicus. Nature of the test: Percent change in total cholesterol concentration in serum from hypercholesterolemic rats at dose 35 mg/kg (po). Type of test: functional.
Test [5] deals with Rattus norvegicus. Nature of the test: Percent change in high density lipoproteins cholesterol concentration in serum from hypercholesterolemic rats at dose 35 mg/kg (po). Type of test: functional. The method in brief: as §1
The species entered for test [6] is Rattus norvegicus. As to the kind of experiment: Compound was tested in vitro for inhibition of Cholesterol biosynthesis in rat liver slices, % inhibition of [14C]acetate incorporation in neutral lipids at 2 e10-4 concentration. Type of test: functional. A digest of the protocol:
(§2)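 Liver slices (250 mg) from fed male rats were incubated in Krebs-Ringer bicarbonate, pH 7.4, with 4 mM [2-¹⁴C]acetate under 95% O₂-5% CO₂. Compounds were tested at a final 2 × 10⁻⁴ M, or 5 × 10⁻⁵ M for one compound. ¹⁴C incorporation into cholesterol and into petroleum-ether-soluble nonsaponifiable neutral lipids gave % inhibition; mean of four determinations.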

The species entered for test [7] is Rattus norvegicus. Nature of the test: Compound was tested in vitro for inhibition of Cholesterol biosynthesis in rat liver slices, % inhibition of [14C]-acetate incorporation in cholesterol at 2 e10-4 concentration. Type of test: functional. The method in brief: as §2
Test [8] concerns Rattus norvegicus. Nature of the test: Percent change in total cholesterol concentration in serum from hypercholesterolemic rats at dose 23 mg/kg (po). Type of test: functional. The method in brief: as §1
The subject of test [9] is Rattus norvegicus. As to the kind of experiment: Percent change in high density lipoproteins cholesterol concentration in serum from hypercholesterolemic rats at dose 23 mg/kg (po). Type of test: functional. A digest of the protocol: as §1
The test system of test [10] is Rattus norvegicus. Nature of the test: Percent change in total cholesterol concentration in serum from hypercholesterolemic rats at dose 45 mg/kg (po). Type of test: functional.
Test [11] deals with Rattus norvegicus. Nature of the test: Percent change in high density lipoproteins cholesterol concentration in serum from hypercholesterolemic rats at dose 45 mg/kg (po). Type of test: functional. The method in brief: as §1
Test [12] concerns Rattus norvegicus. Nature of the test: Percent increase in liver weight in rats when a 50 mg/Kg dose was administered. Type of test: functional.
The nature of test [13]: Percent change in high density lipoprotein cholesterol.
For test [14], the system named is Rattus norvegicus. As to the kind of experiment: Percent change in triglyceride concentration in serum from normocholesterolemic rats at dose 50 mg/kg (po).
Test [15] relates to Rattus norvegicus. As to the kind of experiment: Percent change in low density lipoproteins cholesterol concentration in serum from normocholesterolemic rats at dose 50 mg/kg (po).

With `COc1ccc2c(c1)C(=O)C(n1ccnc1)CO2` (centres undefined), the Change in the test with Rattus norvegicus [1] was 20%; in the test on Rattus norvegicus [2], -21%; in the test with Rattus norvegicus [3], 88%.

With `COc1ccc2c(c1)C(O)C(n1ccnc1)CC2` (centres undefined), the Change is listed as 21% in the test with Rattus norvegicus [1], -24% in the test with Rattus norvegicus [2] and 88% in the test on Rattus norvegicus [3].

The Inhibition is the change of the read-out against control, counted positive when it falls. Lower therefore signals little suppression. As for `Nc1ccc2c(c1)C(=O)C(n1ccnc1)CC2` (centres undefined), the figures for the Change with Rattus norvegicus [1], in the test on Rattus norvegicus [4] and in the test with Rattus norvegicus [5] were 3%, -24% and 31%, respectively. The Inhibition is 0% in the test listed under Rattus norvegicus [6] and 74% in the test filed under Rattus norvegicus [7].

Consider `CCCc1cc2c(cc1OC)OC(C)C(n1ccnc1)C2=O` (centres undefined), for which the Change was 24% in the test with Rattus norvegicus [1], -57% in the test with Rattus norvegicus [4] and 152% in the test on Rattus norvegicus [5].

Take `CC1Oc2cc(O)c(C(C)(C)C)cc2C(=O)C1n1ccnc1` (centres undefined): the Change in the test with Rattus norvegicus [1] is on record as 9%; in the test with Rattus norvegicus [2], -7%; in the test on Rattus norvegicus [3], 32%.

With `O=C1c2cc([N+](=O)[O-])ccc2CCC1n1ccnc1` (centres undefined), the values for the Change with Rattus norvegicus [1], in the test on Rattus norvegicus [2] and in the test on Rattus norvegicus [3] were 5%, -16% and 23%, respectively.

Regarding `Clc1ccc2c(c1)C=C(n1ccnc1)CO2`, the Change with Rattus norvegicus [1] is recorded as 2%; in the test on Rattus norvegicus [2], -10%; in the test on Rattus norvegicus [3], 25%.

Turning to `CC(C)(C)c1cc(Br)c2c(c1)C(=O)C(n1ccnc1)CO2` (centres undefined), the Change in the test on Rattus norvegicus [1] is 15%; in the test on Rattus norvegicus [2], -12%; with Rattus norvegicus [3] it was 57%.

For the compound `O=C1c2cc(-c3ccccc3)ccc2CCC1n1ccnc1` (centres undefined), the figures for the Change in the test with Rattus norvegicus [1], in the test on Rattus norvegicus [8] and in the test on Rattus norvegicus [9] were 2%, 4% and 8%, respectively.

Consider `O=C1c2ccsc2CCC1n1ccnc1` (centres undefined), for which the figures for the Change in the test on Rattus norvegicus [2] and in the test on Rattus norvegicus [3] were 17% and 2%, respectively.

In the case of `OC1c2cc(Cl)ccc2OCC1n1ccnc1` (trans isomer), the Change in the test on Rattus norvegicus [1] is listed as 20%; in the test with Rattus norvegicus [2] (50 mg/kg), -14%; with Rattus norvegicus [3] (50 mg/kg), 83%.

For the compound `O=C1c2ccc(O)cc2CCC1n1ccnc1` (centres undefined), the Change is -3% in the test on Rattus norvegicus [1], 30% in the test with Rattus norvegicus [2] and 12% in the test on Rattus norvegicus [3].

For `Cc1ccc2c(c1)C(=O)C(n1ccnc1)CO2` (centres undefined), the Change in the test on Rattus norvegicus [2] worked out at 7%; in the test with Rattus norvegicus [3], 32%.

Take `Cc1cc(Br)c2c(c1)C(=O)C(n1ccnc1)CO2` (centres undefined): the Change was 7% in the test with Rattus norvegicus [1], -15% in the test with Rattus norvegicus [10] and 21% with Rattus norvegicus [3].

For `Cc1nccn1C1COc2ccc(Cl)cc2C1=O` (centres undefined), the Change in the test on Rattus norvegicus [1] stood at 14%; in the test with Rattus norvegicus [2] it was 39%; in the test on Rattus norvegicus [3], 23%.

Regarding `CCCCCCCCOC1c2cc(Cl)ccc2OCC1n1ccnc1` (centres undefined), the values for the Change with Rattus norvegicus [2] and in the test on Rattus norvegicus [3] were 42% and 18%, respectively.

With `CCCC1Oc2ccccc2C(=O)C1n1ccnc1` (centres undefined), the results for the Change with Rattus norvegicus [1], with Rattus norvegicus [10] and with Rattus norvegicus [11] were 20%, -4% and 53%, respectively.

Take `COc1cc(Br)c2c(c1)C(=O)C(n1ccnc1)CO2` (centres undefined): the Change in the test on Rattus norvegicus [1] is 6%; with Rattus norvegicus [2] it was 14%; in the test with Rattus norvegicus [3] it was 64%.

With `OC1c2cc(Cl)ccc2OCC1n1ccnc1` (stereo in doubt; 40), the Change was 24% in the test with Rattus norvegicus [12]; 24% in the test with Rattus norvegicus [1]; -42% and -19% with Rattus norvegicus [2] (50 mg/kg); -36% in the test on Rattus norvegicus [14]; -50% in the test on Rattus norvegicus [15]. Besides, the Inhibition in the test filed under Rattus norvegicus [6] and in the test listed under Rattus norvegicus [7] was 0% each time. Further, in test [13], the “Percent change in HDL cholesterol” value worked out at 123.

`O=C1c2ccccc2OC(c2ccccc2)C1n1ccnc1` (centres undefined): the Change in the test on Rattus norvegicus [1] is given as 5%; in the test on Rattus norvegicus [2], 27%; in the test on Rattus norvegicus [3], -3%.

As to `COc1ccc2c(c1)OCC(n1ccnc1)C2=O` (centres undefined), the results for the Change in the test on Rattus norvegicus [1], in the test with Rattus norvegicus [2] and with Rattus norvegicus [3] were 3%, 11% and -1%, respectively.

For `O=C1c2ccccc2OCC1n1ccnc1` (centres undefined), the Change turned out to be 16% with Rattus norvegicus [1], 34% with Rattus norvegicus [2] and 4% in the test with Rattus norvegicus [3].

In the case of `O=C1c2ccc(-c3ccccc3)cc2OCC1n1ccnc1` (centres undefined), the results for the Change with Rattus norvegicus [1], in the test with Rattus norvegicus [2] and in the test on Rattus norvegicus [3] were 22%, -48% and 118%, respectively.

Consider `COC1c2cc(Cl)ccc2OCC1n1ccnc1` (racemic), for which the Change with Rattus norvegicus [1] is 15%; in the test with Rattus norvegicus [2], 8%; in the test with Rattus norvegicus [3] it was -7%.

Take `O=C1c2ccccc2CCC1n1ccnc1` (centres undefined): the values for the Change with Rattus norvegicus [1], with Rattus norvegicus [2] and in the test on Rattus norvegicus [3] were 13%, -34% and 94%, respectively.

With `CC1Cc2ccccc2C(=O)C1n1ccnc1` (centres undefined), the figures for the Change with Rattus norvegicus [1], with Rattus norvegicus [2] and in the test on Rattus norvegicus [3] were 26%, -54% and 102%, respectively.

Turning to `O=C1c2cc(O)ccc2OCC1n1ccnc1` (centres undefined), the Change in the test with Rattus norvegicus [1] is listed as 3%; in the test on Rattus norvegicus [2], 9%; with Rattus norvegicus [3], -4%.

For the compound `CC1Oc2cc(O)ccc2C(=O)C1n1ccnc1` (centres undefined), the Change in the test on Rattus norvegicus [1] is 3%; with Rattus norvegicus [2], -22%; with Rattus norvegicus [3] it was 2%.

Take `COc1ccc2c(c1)C(=O)C(n1ccnc1)CC2` (centres undefined): the results for the Change in the test on Rattus norvegicus [1], with Rattus norvegicus [2] and with Rattus norvegicus [3] were 10%, -40% and 52%, respectively.

Consider `O=C1c2cc(Br)cc(Br)c2OCC1n1ccnc1` (centres undefined), for which the Change with Rattus norvegicus [1] is given as 29%; in the test with Rattus norvegicus [2], -68%; with Rattus norvegicus [3] it was 171%.

As for `CC(C)(C)c1cc2c(cc1O)OCC(n1ccnc1)C2=O` (centres undefined), the Change in the test with Rattus norvegicus [1] is 11%; in the test on Rattus norvegicus [2], -55%; with Rattus norvegicus [3], 97%.

On to `CC1Oc2ccccc2C(=O)C1n1ccnc1` (centres undefined), for which the Change with Rattus norvegicus [1] is listed as 15%; with Rattus norvegicus [2] it was -67%; in the test with Rattus norvegicus [3] it was 115%.

With `O=C1c2ccccc2OC(c2cccnc2)C1n1ccnc1` (centres undefined), the Change in the test on Rattus norvegicus [1] was 4%; with Rattus norvegicus [2] it was -4%; in the test with Rattus norvegicus [3], 12%.

In the case of `O=C(O)c1ccc2c(c1)C(=O)C(n1ccnc1)CC2` (centres undefined), the Change was -3% with Rattus norvegicus [1], -5% with Rattus norvegicus [10] and -9% in the test on Rattus norvegicus [11].

For `O=C1c2ccccc2CCC1n1cccn1` (centres undefined), the Change with Rattus norvegicus [1] is 9%; in the test with Rattus norvegicus [2] it was 52%; with Rattus norvegicus [3], -3%.

For `CC1Oc2c(Br)cc(C(=O)O)cc2C(=O)C1n1ccnc1` (centres undefined), the figures for the Change in the test on Rattus norvegicus [1], in the test on Rattus norvegicus [2] and in the test with Rattus norvegicus [3] were 4%, -23% and -11%, respectively.

In the case of `O=C1c2cc(Cl)ccc2OCC1n1cccn1` (centres undefined), the Change with Rattus norvegicus [1] was found to be 6%; with Rattus norvegicus [2], 35%; in the test with Rattus norvegicus [3], 13%.

Take `O=C1c2cc(O)cc(Br)c2OCC1n1ccnc1` (centres undefined): the Change with Rattus norvegicus [1] is reported as -1%; in the test on Rattus norvegicus [2], 2%; in the test with Rattus norvegicus [3] it was 1%.

In the case of `COc1ccc2c(c1)OC(C)C(n1ccnc1)C2=O` (centres undefined), the results for the Change with Rattus norvegicus [1], in the test on Rattus norvegicus [2] and in the test with Rattus norvegicus [3] were 2%, 11% and 5%, respectively.

Consider `O=C1c2cc(Br)ccc2OCC1n1ccnc1` (centres undefined), for which the figures for the Change in the test with Rattus norvegicus [1], in the test on Rattus norvegicus [2] and with Rattus norvegicus [3] were 23%, -50% and 144%, respectively.
